Test results: ChEMBL document CHEMBL2203053, “DNA binding acridine-thiazolidinone agents affecting intracellular glutathione” (Bioorg Med Chem, 2012)

System: Nucleic Acid
Assay: Binding affinity to calf thymus DNA assessed as binding constant by spectrofluorimetry based McGhee von Hippel method
Assay type: nucleic-acid assay
Details: Bos taurus
How it was run: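 Fluorescence titration used compound at 26.7 µM in 0.01 M Tris buffer (pH 7.4, 24 °C). ctDNA was added stepwise from 0 to 32 µM bp at 2 µM intervals until spectra stopped changing. Excitation was 384 nm and emission was read at 410–470 nm. Binding constant K was derived by the McGhee–von Hippel method from Scatchard plot data.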

K: 7.09 ×10⁵ /M
Structure (SMILES): COc1cccc2c1C(=O)c1c(O)c3c(c(O)c1C2=O)C[C@@](O)(C(C)=O)C[C@@H]3O[C@H]1C[C@H](N)[C@H](O)[C@H](C)O1
